From PubChem
dFosB act-1: mouse delta FosB homodimer activation; P13346; purified delta FosB, TAMRA-CDK5 oligo fluorescence polarization; percent of positive-control signal above neutral wells; activation, % at 25 µM; 340,000 tested, 0.99% active; AID 493131;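 active = mean activation above about 17%, with every replicate also reaching it, limit read from the data, passing the limit was not always enough; inconclusive = only one of the two conditions met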
Target sequence (P13346 whole entry, looked up): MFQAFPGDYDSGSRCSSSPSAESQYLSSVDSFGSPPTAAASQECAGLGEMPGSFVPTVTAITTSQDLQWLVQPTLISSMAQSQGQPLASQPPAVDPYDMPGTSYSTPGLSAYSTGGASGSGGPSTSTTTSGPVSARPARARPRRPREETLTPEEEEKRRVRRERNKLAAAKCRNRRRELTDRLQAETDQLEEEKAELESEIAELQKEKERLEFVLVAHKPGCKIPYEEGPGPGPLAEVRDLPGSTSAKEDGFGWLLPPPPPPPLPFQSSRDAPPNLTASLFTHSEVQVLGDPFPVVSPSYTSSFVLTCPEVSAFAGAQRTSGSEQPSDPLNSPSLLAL
INS-1E GSIS act: GLuc luminescence reporter in INS-1E cells, primary screen for activators of glucose-dependent secretion of insulin. INS-1E GLuc reporter insulin secretion, 2-3 h. activation, % at 16.6 µM. 370,000 tested, 0.61% active. AID 743287;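 active = lowest replicate activation of at least 40%, so every replicate reaches that level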;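 note: 0% = median of neutral control wells and 100% = median of IBMX positive control wells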
Cneo AK release: Cryptococcus neoformans lysis via adenylate kinase release; C. neoformans lysis, adenylate kinase release luminescence, 4 h; normalised: neutral wells 0, clomiphene wells 100; AID 651654; lysis activity, % at 15 µM; 360,000 tested, 0.2% active;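 active = mean lysis activity across replicates of at least 80%, whatever share of replicates individually reach that level; inactive = mean lysis activity below 80%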
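Signal: Adenylate kinase release luminescence | Assay system: Log-phase Cryptococcus neoformans yeast cells | Input: Cells at 5 × 10^6 per mL | Buffer or medium: Fresh YPD growth medium | Compound: Single dose | Schedule: Static 4 h at 37 °C with compound, 1 h detection | Controls: Clomiphene | Read-out: Luminescence rise reflecting yeast cell lysis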
Env fusion inh: HIV envelope-mediated fusion inhibition. HeLa-JRFL Env/CEM21 cell fusion, luciferase. inhibition, % at 12.3 µM. 360,000 tested, 1.1% active. AID 651610;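 active = mean replicate inhibition score of at least 50 and every replicate individually at or above 50; inconclusive = only one of the two criteria met; inactive = mean below 50 and not all replicates reaching 50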;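 note: 0% = plate neutral controls and 100% = maraviroc near 300 nM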
PAX8 inh HTS: inhibitors of PAX8 transcriptional activity in RMG-I cells. 360,000 tested, 1.2% active. inhibition, % at 12.6 µM. RMG-I TPO-luciferase reporter, SteadyGlo, 24 h;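 active = mean replicate inhibition at least 60% with every replicate also reaching 60%; inconclusive = only one of the two criteria is met; inactive = mean below 60% and not all replicates reaching 60%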;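 note: luciferase light reporting Pax8 driven TPO promoter activity; plate controls were median of neutral control wells for no effect and mitoxantrone controls for full effect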
CDK5 p35 inh: blocks human CDK5/p35 kinase activity | inhibition, % at 10 µM | Recombinant CDK5/p35, ADP-Glo luminescence, 60 min | 330,000 tested, 0.01% active;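 active = highest replicate inhibition of at least 50% and at least 75% of replicates reaching 50%; inconclusive = only one of the two criteria met; inactive = both criteria failed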;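 note: plate controls were DMSO neutral control for no effect and GW8510 at 10 µM for full effect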
dFosB act-2: delta FosB (mouse) homodimer activation | shares compounds with dFosB act-1 | purified delta FosB, TAMRA-CDK5 oligo fluorescence polarization; normalised: neutral wells 0, positive control 100 | activation, % at 24.9 µM | 2,400 tested, under 10 active;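 active = highest replicate activation at or above 34% and every replicate reaching that threshold; inconclusive = meets only one of the two criteria; inactive = meets neither criterion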;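 note: higher polarization means more probe DNA bound by delta FosB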
* = called active by the depositor; u = inconclusive; x = no result given; [ ] = dose if it differs, or a comment. Compounds with a hit are over-represented: about 2.9% of the library has one in this group of screens.

SMILES | dFosB act-1 | INS-1E GSIS act | Cneo AK release | Env fusion inh | PAX8 inh HTS | CDK5 p35 inh | dFosB act-2
C[C@@H]1CN([C@@H](C)CO)C(=O)c2cc(NS(=O)(=O)c3cn(C)cn3)ccc2O[C@@H](C)CCCCO[C@@H]1CN(C)Cc1ccccc1 | x | 5 | -28 | 15[16.7 µM] | 2 | x | x
COc1ccc(CC(=O)Nc2ccc(NC(=O)c3ccccc3F)cc2)cc1 | 20* | 25 | x | 6 | 7 | -2 | -1
O=c1c2ccc(Cl)cc2[nH]c(=S)n1Cc1cccnc1 | 20* | x | 1 | -51 | -14 | -2 | 6
O=C(CSc1nc2c([nH]c3ccccc32)c(=O)n1-c1cccc(Cl)c1)N1CCOCC1 | 55* | -4 | -1 | -35 | 55 | 0 | 4
COC(=O)c1ccc(/C=C2\Oc3ccccc3NC2=O)cc1 | 33* | 0 | 0 | -80 | -82 | -1 | -7
CCCCN(C=O)c1c(CC)nc2c(OCc3ccc(C(F)(F)F)cc3)cccn12 | x | 1 | 3 | -2 | 10 | x | x
C[C@@H]1CCCCO[C@@H](CN(C)C(=O)Nc2ccc3c(c2)OCO3)[C@H](C)CN([C@H](C)CO)C(=O)c2cc(NC(=O)Cc3ccccc3)ccc2O1 | x | -22 | 13 | 4[16.7 µM] | 13 | x | x
CCOC(=O)Cc1csc(N/N=C/c2cccc([N+](=O)[O-])c2)n1 | -6 | 9 | -2 | 0 | -41 | 3 | x
NS(=O)(=O)c1cccc(NC(=O)c2cc(=O)c3ccccc3o2)c1 | 19* | 5 | -6 | -3 | -8 | -2 | -2
CCn1c(=S)sc2c(=O)n(CC(=O)Nc3ccc(OC)c(Cl)c3)c(C)nc21 | 28* | -7 | 7 | 1 | -7 | 0 | 3
N#Cc1cccc(-c2ccc(C3[C@@H]4CN(S(=O)(=O)c5ccccc5)C[C@H]3N4)cc2)c1 (stereo not given in full) | x | -7 | x | x | 21 | x | x
N#C[C@@H]1[C@H](c2ccccc2C2=CCCCC2)[C@H](CO)N1C(=O)NC1CCCCC1 | x | -25 | x | x | x | x | x
CC(=O)N(C)C[C@@H]1Oc2cc(-c3ccc(C#N)cc3)ccc2S(=O)(=O)N([C@H](C)CO)C[C@@H]1C | x | 20 | -3 | -5[16.7 µM] | x | x | x
CO[C@@H](CN(C)S(=O)(=O)c1cccc(Cl)c1)[C@H](C)CN(C(=O)Nc1ccccc1F)[C@H](C)CO | x | -14 | 4 | x | x | x | x
CN(Cc1ccc(F)cc1)S(=O)(=O)c1nnc(NC(=O)c2ccccc2)s1 | 9 | 28 | -1 | 3 | -6 | -1 | x
COc1cccc(OCC(O)CN2CCC(CN3C(=O)c4cccc5cccc(c45)C3=O)CC2)c1 (stereo not given) | 46* | -22 | x | -1 | 29 | 1 | 3
Cc1c(NC(=O)Cc2ccccc2)cccc1C(=O)NN1C(=O)c2ccccc2C1=O | 23* | -2 | -1 | 5 | 9 | 0 | 9
CN(C)C(=S)Nc1ccc(Cl)cc1 | 3 | x | 4 | 2 | 1 | 1 | x
CCS(=O)(=O)Nc1ccc(-c2nnc(SCC(=O)c3ccc(NC(C)=O)c(OC)c3)o2)cc1 | 34* | x | x | x | x | -1 | 8
C[C@H]1CN([C@@H](C)CO)C(=O)Cc2cc(NC(=O)Nc3ccc(C(F)(F)F)cc3)ccc2O[C@@H]1CN(C)Cc1ccc(C(=O)Nc2ccccc2N)cc1 | x | 1 | 1 | 27[16.7 µM] | x | x | x
Oc1ccc(C[C@H]2CN([C@@H](Cc3ccc(O)cc3)CN3CCC[C@@H]3CN3C(=S)NC[C@@H]3Cc3ccccc3)C(=S)N2CCc2ccccc2)cc1 | x | -2 | 2 | -117 | 22 | x | x
COc1ccc(-c2ccc(C3[C@@H]4CN(S(=O)(=O)c5cccc(C)c5)C[C@H]3N4)cc2)cc1 (stereo not given in full) | x | -3 | x | x | -4 | x | x
COCCSc1nnc(NC(=O)CS(=O)(=O)c2ccc(C)cc2)s1 | 1 | 10 | 0 | 4 | -2 | 1 | x
O=C(CSc1nnnn1-c1ccc(Cl)cc1)NC(=O)Nc1ccc2c(c1)OCCO2 | 21* | 3 | 0 | -59 | x | -2 | 7
O=C(Nc1ccc2oc(-c3ccncc3)nc2c1)c1ccc2c(c1)OCCO2 | 46* | 22 | x | -7 | -3 | 0 | 0
SMILES | dFosB act-1 | INS-1E GSIS act | Cneo AK release | Env fusion inh | PAX8 inh HTS | CDK5 p35 inh | dFosB act-2
CCc1ccc(CNC(=O)C(=O)NCCc2ccc(OC)c(OC)c2)cc1 | 10 | x | -1 | 21 | 16 | 0 | x
Cc1noc(C)c1S(=O)(=O)Nc1ccc2c(c1)C(=O)N([C@H](C)CO)C[C@H](C)[C@@H](CN(C)S(=O)(=O)c1cn(C)cn1)O2 | x | 17 | x | x | -7 | x | x
O=C(c1ccncc1)N1C[C@@H]2N[C@H](C1)C2c1ccc(/C=C/c2ccccc2)cc1 (stereo not given in full) | x | 3 | x | x | -36 | x | x
CCN(CC)CCN(C(=O)c1ccc2c(c1)CCCC2)c1nc2ccc(OC)cc2s1 | 23* | -53 | 8 | 14 | 3 | -1 | 1
CO[C@H]1CN(C)C(=O)c2ccc(NC(C)=O)cc2OC[C@H](C)N(C(=O)c2ccccc2)C[C@@H]1C | x | -6 | -10 | -3[16.7 µM] | -7 | x | x
CO[C@@H]1CN(C)C(=O)c2cc(NC(=O)NC(C)C)ccc2OC[C@@H](C)N(C(=O)CN(C)C)C[C@@H]1C | x | -9 | -9 | 12[16.7 µM] | -10 | x | x
CN(C)C(=O)[C@@H]1[C@@H](CO)[C@@H]2Cn3c(ccc(C4=CCCCC4)c3=O)[C@@H]2N1Cc1ccc2c(c1)OCO2 | x | 3 | 1 | x | x | x | x
COc1cccc2cc(C(=O)N3CC(C)OC(C)C3)c(=O)oc12 (stereo not given) | -3 | 8 | 1 | -44 | 22 | 1 | x
CC(=O)Nc1ccc2nc(NC(=O)COc3cccc(C)c3)sc2c1 | 47* | 0 | 12 | 3 | 2 | 0 | 7
Cc1ccc2nc(NC(=O)CN(C)S(=O)(=O)c3cccc4nsnc34)sc2c1 | 21* | x | 0 | -13 | 18 | -2 | 2
COc1ccc(NC(=O)CNC(=O)Cn2c(C)cc3ccccc3c2=O)cc1OC | 10 | -9 | x | 9 | 7 | 0 | x
Cc1ccc(Cn2c(=O)n(-c3ccccc3)c(=O)c3ccc(C(=O)NCc4ccco4)cc32)cc1 | 26* | 12 | -1 | -5 | 3 | 1 | 7
OCCN1CCN(c2nc(-c3ccccc3O)nc3ccccc23)CC1 | 24* | 11 | -1 | 16 | -11 | 3 | 6
CCCc1cc(=O)[nH]c(SCC(=O)Nc2ccc(OCc3ccccc3)cc2)n1 | 28* | -6 | -2 | x | -5 | 0 | 0
O=C(NCCC1=CCCCC1)c1cc(S(=O)(=O)N2CCOCC2)c(Cl)cc1Cl | 19* | 21 | -1 | 6 | -8 | 0 | -3
COc1ccc(NC(=O)C2CCCN(S(=O)(=O)c3ccc4[nH]c(=O)ccc4c3)C2)cc1 (stereo not given) | 17* | -9 | 0 | -7 | -18 | 0 | 2
C[C@H](O)C#Cc1cnc2c(c1)C(=O)N([C@@H](C)CO)C[C@H](C)[C@@H](CN(C)C(=O)Nc1ccc(C(F)(F)F)cc1)O2 | x | -2 | 5 | -2[16.7 µM] | 25 | x | x
Nc1cc2c3c(cccc3c1)C(=O)N(CCN1CCCC1)C2=O | 57* | -1 | 1 | -57 | 11 | 1 | -2
C[C@H]1CN([C@@H](C)CO)C(=O)c2cc(NC(=O)Cc3ccccc3)ccc2O[C@@H]1CN(C)Cc1ccc(Oc2ccccc2)cc1 | x | -17 | 0 | x | x | x | x
